From ChEMBL document CHEMBL1135830, “NMR-based modification of matrix metalloproteinase inhibitors with improved bioavailability” (J Med Chem, 2002) come the findings set out here.

T1 sequence (P08254 whole entry): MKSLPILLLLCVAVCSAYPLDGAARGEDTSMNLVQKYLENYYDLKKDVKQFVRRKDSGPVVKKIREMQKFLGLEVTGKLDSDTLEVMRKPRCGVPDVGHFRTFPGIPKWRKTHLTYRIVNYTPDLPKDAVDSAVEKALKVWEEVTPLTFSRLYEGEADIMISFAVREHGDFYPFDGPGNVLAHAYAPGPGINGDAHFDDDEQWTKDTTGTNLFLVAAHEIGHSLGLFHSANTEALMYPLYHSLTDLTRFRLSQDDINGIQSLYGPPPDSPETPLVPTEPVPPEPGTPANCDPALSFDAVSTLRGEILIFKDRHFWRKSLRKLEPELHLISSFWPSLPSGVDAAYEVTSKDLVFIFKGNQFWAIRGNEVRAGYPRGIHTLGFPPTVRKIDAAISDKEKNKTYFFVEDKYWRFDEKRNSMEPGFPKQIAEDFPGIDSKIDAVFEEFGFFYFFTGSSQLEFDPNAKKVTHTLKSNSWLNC

In one data set the test system is Rattus norvegicus. The experiment in a line: Bioavailability after peroral administration at 30 mg/kg against Stromelysin in rat. The data set is classed as ADME, organism-based.
Settings: not given
An outline of the steps: (§1)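 Rats (4 per compound, across two studies) dosed orally at 30 mg/kg in hydroxypropyl methyl cellulose. Tail-vein blood drawn at intervals over 7 h, deproteinated with 2 volumes methanol containing 0.1% acetic acid. Drug level in the extract quantified by bioassay against recombinant stromelysin.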
For orientation: IC50 means the midpoint of a concentration-inhibition curve. Low values mean inhibition by little substance, high ones a need for much substance. The compound `N#Cc1ccc(-c2ccc(OCCC(=O)NO)cc2)cc1` registered an IC50 of 0.057 µM.
Compound `N#Cc1ccc(-c2ccc(OCCOc3ccc4ccccc4c3C(=O)NO)cc2)cc1` had a half-maximal inhibitory concentration (IC50) of 0.34 µM.

The next data set addresses T1, Stromelysin-1 (Homo sapiens, UniProt P08254). In words: Inhibition of Stromelysin (MMP-3).
Settings: not given
The arrangement: species or system Rattus norvegicus.
`N#CCc1cccc(-c2ccc(S(=O)(=O)CCOc3ccc4ccccc4c3C(=O)NO)cc2)c1` gave a 50% inhibitory concentration (IC50) of 0.062 µM.
Consider `N#Cc1ccc(-c2ccc(OCCCOc3ccc4ccccc4c3C(=O)NO)cc2)cc1`, for which the half-inhibitory concentration (IC50) turned out to be 10 µM. Against the preceding compound, the IC50 is about 160-fold higher.
Still for that read-out and setting: then `N#Cc1ccc(-c2ccc(OCc3ccc4ccccc4c3C(=O)NO)cc2)cc1`, with over 10 µM.
Regarding `O=C(NO)c1cccc2ccccc12`, the half-maximal inhibitory concentration (IC50) stood at 50 µM. This lies in the double-digit micromolar range.
In turn, `COc1ccc(-c2ccc(S(=O)(=O)NCCc3ccc4ccccc4c3C(=O)NO)cc2)cc1` showed an IC50 of 10 µM.

For a further data set, the target named is T1, Stromelysin-1. The experiment in a line: Binding to stromelysin (MMP-3) in the presence of 1-Napthohydroxamate. The arrangement: species or system Rattus norvegicus.
Settings: not given
An outline of the steps: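 Catalytic domain of stromelysin (residues 81-256), uniformly ¹⁵N-labeled, at 0.3 mM in H₂O/D₂O (9/1) with 50 mM Tris pH 7.0, 20 mM CaCl₂ and 0.05% sodium azide. Compounds were added from perdeuterated DMSO solutions. Binding was detected as changes in sensitivity-enhanced ¹⁵N HSQC spectra (500 MHz), recorded with and without compound.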
For orientation: Kd means a measure of binding affinity in units of concentration. As for `N#Cc1ccc(-c2ccc(O)cc2)cc1`, the Kd is under 50 µM.
Regarding `Oc1ccc(-c2ccc(O)cc2)cc1`, the dissociation constant (Kd) was 150 µM.
Turning to `c1ccc(-c2ccncc2)cc1`, the dissociation constant (Kd) was 900 µM.

Another data set addresses T1, Stromelysin-1. In words: Binding to stromelysin (MMP-3) in the presence of acetohydroxamic acid. The arrangement: species or system Rattus norvegicus.
Settings: not given
In outline: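 Uniformly 15N-labeled stromelysin catalytic domain (residues 81-256) at 0.3 mM in 50 mM Tris, pH 7.0, H2O/D2O 9/1, with 20 mM CaCl2 and 0.05% sodium azide. Sensitivity-enhanced 15N HSQC spectra were recorded at 500 MHz with and without compound added in perdeuterated DMSO. Binding was read from changes in the HSQC spectrum.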
On to `N#Cc1ccc(-c2ccc(O)cc2)cc1`, for which the Kd is under 50 µM.

The next data set deals with T1, Stromelysin-1. In words: Binding to stromelysin (MMP-3) in place of acetohydroxamic acid. Details: species or system Rattus norvegicus.
Settings: not given
An outline of the steps: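 Binding detected by sensitivity-enhanced 15N HSQC on uniformly 15N-labeled stromelysin catalytic domain (residues 81-256), 0.3 mM protein in H2O/D2O 9:1 Tris buffer 50 mM pH 7.0, 20 mM CaCl2, 0.05% sodium azide. Ligands added from perdeuterated DMSO, screened at 25.0 mM each; spectra with versus without compound compared for shifts at 500 MHz.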
Regarding `SCc1cccs1`, the Kd was determined as 150 µM.
Regarding `CCOC(=O)CC(=O)C(F)(F)F`, the Kd is over 25000 µM.
For the compound `O=C(CC(=O)C(F)(F)F)c1ccccc1`, the Kd is over 25000 µM.
For the compound `O=C(NO)c1ccccc1` [BENZOHYDROXAMATE], binding was put at a Kd of 7000 µM.
For the compound `O=C(O)c1ccccc1O` [SALICYLIC ACID], the dissociation constant Kd is over 25000 µM.
With `NC(=O)c1ccccc1O` [SALICYLAMIDE], the dissociation constant Kd was over 25000 µM.
`O=C(NO)c1cccc2ccccc12` gave a Kd of 50 µM.
In turn, `CCOC(=O)NO` [ETHYL HYDROXYCARBAMATE] displayed an equilibrium dissociation constant (Kd) of over 25000 µM.
Same read-out and setting: then `NC(=O)NO` [HYDROXYUREA], with over 25000 µM; and `CC(=O)c1ccccn1`, with over 25000 µM.
In turn, `O=C(O)CCS` [MERCAPTOPROPIONIC ACID] displayed a dissociation constant Kd of 3000 µM.

Tested on in another data set: not listed separately
In words: Half-life period was determined. The data set is classed as ADME.
Settings: not given
In outline: as §1
The half-life is how long it takes for the measured level to halve. For `N#Cc1ccc(-c2ccc(OCCOc3ccc4ccccc4c3C(=O)NO)cc2)cc1`, the half-life was 2 h.

Tested on in another data set: not listed separately
In words: Cmax was determined. The data set is classed as ADME, organism-based. The conditions noted are these: in vivo. In outline: as §1
In general, Cmax refers to the maximum level reached in the sampled fluid or tissue. In turn, `N#Cc1ccc(-c2ccc(OCCOc3ccc4ccccc4c3C(=O)NO)cc2)cc1` registered a Cmax of 28 µM.
